Measured values as given in ChEMBL document CHEMBL1938279, “Synthesis and evaluation of macrocyclic diarylether heptanoid natural products and their analogs” (Bioorg Med Chem Lett, 2012).
Activity calls are given as the source filed them. The calls are words filed in the database; no cut-off is given here.

Legend:
[1] = Inhibition of NF-kappaB activation in human TNFalpha-stimulated A549 cells preincubated for 2 hrs before TNFalpha challenge measured after 7 hrs post stimulation by luciferase reporter gene assay; assay type: cell-based
Outline: (§1)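 Stable κB-luciferase-expressing A549 cells; NF-κB transcription activity read as luciferase signal; single concentration of 20 μM and dose-response experiments.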

A549 = experiment: Inhibition of NF-kappaB activation in human TNFalpha-stimulated A549 cells at 20 uM preincubated for 2 hrs before TNFalpha challenge measured after 7 hrs post stimulation by luciferase reporter gene assay; assay type: cell-based; outline: as §1
PANC-1 [2] = experiment: Potentiation of gemcitabine-induced cytotoxicity against human PANC1 cells assessed as cell growth inhibition at 20 uM after 5 days by alamar blue assay; assay type: functional, cell-based
Outline: (§2)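 Hs 766T and PANC-1 pancreatic tumour cells given test agent alone or combined with gemcitabine; growth inhibition measured; data representative of three independent experiments, mean ± SD.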

PANC-1 [3] = experiment: Growth inhibition of human PANC1 cells at 20 uM after 5 days by alamar blue assay; assay type: functional, cell-based; outline: as §2
Hs 766 [4] = experiment: Growth inhibition of human Hs766T cells at 20 uM after 5 days by alamar blue assay; assay type: functional, cell-based; outline: as §2
PANC-1 [5] = experiment: Potentiation of gemcitabine-induced induction of apoptosis in human PANC1 cells assessed as activation of caspase 3/7 after 48 hrs by caspase-Glo 3 assay; assay type: functional, cell-based
Outline: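 PANC-1 cells treated with test agent alone or combined with gemcitabine; caspase 3/7 activity read after 48 hr as apoptosis marker; representative of two independent experiments, mean ± SD.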

HEK293 [6] = experiment: Inhibition of TNFalpha-stimulated IkappaBalpha protein expression in HEK293 cells at 50 uM after 30 mins by Western blot analysis; assay type: functional, cell-based; conditions: Homo sapiens
Outline: (§3)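 HEK 293 cells stimulated with TNF-α with or without test agent; IκBα protein levels assessed by Western blotting at set times after stimulation.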

HEK293 [7] = experiment: Inhibition of TNFalpha-stimulated IkappaBalpha protein expression in HEK293 cells at 50 uM after 60 mins by Western blot analysis; assay type: functional, cell-based; conditions: Homo sapiens; outline: as §3
HEK293 [8] = experiment: Inhibition of TNFalpha-stimulated IkappaBalpha protein expression in HEK293 cells at 50 uM after 120 mins by Western blot analysis; assay type: functional, cell-based; conditions: Homo sapiens; outline: as §3
Hs 766 [9] = experiment: Potentiation of gemcitabine-induced cytotoxicity against human Hs766T cells assessed as cell growth inhibition at 20 uM after 5 days by alamar blue assay; assay type: functional, cell-based; outline: as §2

COc1cc(/C=C/C(=O)CC(=O)/C=C/c2ccc(O)c(OC)c2)ccc1O [CURCUMIN]
IC50 [1]: 20.3 µM

C=C1C(=O)O[C@@H]2C3O[C@]3(C)CC/C=C(\C)CC[C@@H]12 (some centres undefined)
IC50 [1]: 4.7 µM

COc1ccc2cc1Oc1cc(ccc1OC)CCC(=O)CCCC2
inhibition (A549): Active | growth inhibition (GI) (PANC-1 [2]): Active | IC50 [1]: 14.3 µM | growth inhibition (GI) (PANC-1 [3]): inactive | growth inhibition (GI) (Hs 766 [4]): inactive | Activity (PANC-1 [5]): Active | inhibition (HEK293 [6]): Active | inhibition (HEK293 [7]): Active | inhibition (HEK293 [8]): Active | growth inhibition (GI) (Hs 766 [9]): Active

COc1cc2ccc1Oc1cc(ccc1OC)CCC(O)CCCC2 (centres undefined) [PLATYCARYNOL]
IC50 [1]: 36.4 µM

COc1ccc2c(c1OC)C(=O)O[C@@H]2[C@H]1c2c(cc3c(c2OC)OCO3)CCN1C [NOSCAPINE]
IC50 [1]: 65.2 µM
